Source: PubChem BioAssay (several laboratories)
A selection: hits, their analogues and other compounds. The true share with any hit is near 2.9%.
SENP8 block-1 = SENP8 protease inhibitors, primary screen, biochemical, luminescence; Sentrin-specific protease 8 (Homo sapiens), Q96LD8; purified SENP8, Z-RLRGG-aminoluciferin cleavage; inhibition, % at 10 µM; 330,000 compounds, 1.2% hits; AID 2540, 2010; in the data active means inhibition above about 50%
Target sequence (Q96LD8 whole entry, looked up): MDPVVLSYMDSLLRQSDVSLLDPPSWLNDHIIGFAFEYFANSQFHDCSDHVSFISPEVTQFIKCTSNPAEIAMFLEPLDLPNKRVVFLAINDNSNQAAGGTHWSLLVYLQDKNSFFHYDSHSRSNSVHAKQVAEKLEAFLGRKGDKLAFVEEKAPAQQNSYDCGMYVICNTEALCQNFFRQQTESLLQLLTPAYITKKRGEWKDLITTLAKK
SENP7 inh = SENP7 protease inhibitors, primary screen, biochemical, luminescence, uHTS. Sentrin-specific protease 7 (Homo sapiens), Q9BQF6. recombinant SENP7, Z-RLRGG-aminoluciferin luminescence, 40 min. inhibition, % at 5 µM. 330,000 compounds, 1.5% hits. AID 434973, 2010;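 active means inhibition above about 50% at the single test dose, limit read from the data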
SENP6 block = SENP6 protease inhibitors, primary screen, biochemical, luminescence, uHTS; Sentrin-specific protease 6 (Homo sapiens), Q9GZR1; Recombinant SENP6 catalytic domain, aminoluciferin luminescence; inhibition, % at 10 µM; 330,000 compounds, 1.8% hits;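 active means inhibition above about 50% at the single tested dose, limit read from the data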
SENP8 block-2 = human SENP8 protease inhibitors, primary screen, biochemical, fluorescence, Nedd8 protein substrate, uHTS; Sentrin-specific protease 8 (Homo sapiens), Q96LD8; recombinant SENP8; inhibition, % at 20 µM; 360,000 compounds, 0.64% hits; AID 602440, 2012; in the data active means inhibition mostly above about 40%, no sharp cut-off; inactive means mostly below about 27%
HSP90 refold inh = HSP90 inhibitors, primary screen, cell lysate, luminescence; Heat shock protein HSP 90 (rabbit reticulocyte lysate; luciferase refolding); Rabbit reticulocyte lysate, luciferase refolding luminescence, 3 h; inhibition, % at 5.6 µM; 290,000 compounds, 0.91% hits;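 active means inhibition above the screen-wide mean plus 3 SD, computed separately per campaign, cut at about 16% in these data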;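 further: inhibitors lower the luminescence because luciferase stays unfolded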
SENP1 FRET inh = human SENP1 catalytic domain inhibitors, primary screen, biochemical, FRET, uHTS; inhibition, % at 10 µM; Sentrin-specific protease 1 (Homo sapiens), Q9P0U3; recombinant SENP1 catalytic domain, CyPet-SUMO1-YPet FRET cleavage; 360,000 compounds, 0.21% hits;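 active means inhibition at least 30% at 10 µM, raw YFP signal under a set limit, fluorescence ratio 0.5 to 1.5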
Target sequence (Q9P0U3 419-644 limits assumed): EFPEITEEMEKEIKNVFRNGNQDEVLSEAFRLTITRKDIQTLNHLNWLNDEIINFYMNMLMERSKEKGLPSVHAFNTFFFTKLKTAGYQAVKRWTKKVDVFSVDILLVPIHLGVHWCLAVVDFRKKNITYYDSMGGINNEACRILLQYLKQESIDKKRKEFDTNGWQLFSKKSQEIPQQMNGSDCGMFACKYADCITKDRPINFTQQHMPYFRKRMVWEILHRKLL
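Material – human SENP1 catalytic domain · Input – SENP1 enzyme, 20 pM final · Compound dosing – single concentration of 10 µM compound, 0.5% DMSO final · Timing – enzyme reaction for 50 min at room temperature, dark · Measured by – FRET fluorescence in CFP and YFP emission channels · Control set – no-enzyme wells low, DMSO-plus-enzyme wells high control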
HSP90 confirm = HSP90 inhibitors, confirmation, cell lysate, luminescence. shares compounds with HSP90 refold inh. rabbit reticulocyte lysate, luciferase refolding luminescence, 3 h. inhibition, % at 5.9 µM. 2,300 compounds, 64% hits. AID 1846, 2009; in the data active means inhibition above about 18%
luciferase ctr = firefly luciferase inhibitors, HSP90 counter-screen, confirmation, artefact control for HSP90 inhibitor project, biochemical, luminescence, triplicate | shares compounds with HSP90 refold inh | purified native firefly luciferase | inhibition, % at 5.9 µM | 2,300 compounds, 48% hits | AID 1847, 2009;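 active means inhibition above the mean inhibition of all tested sample wells plus 3 SD, cut at about 10% in these data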
A number is an active result; n = inactive; x = no result shown.

SMILES	SENP8 block-1	SENP7 inh	SENP6 block	SENP8 block-2	HSP90 refold inh	SENP1 FRET inh	HSP90 confirm	luciferase ctr
Cc1noc(C(=O)Nc2ccc(Cl)cc2)c1Cl	n	n	n	x	25.3	x	n	n
Cc1nn(CC(=O)c2ccccc2Cl)c(C)c1[N+](=O)[O-]	n	n	n	n	21.6	n	33.3	27.9
O=C(O)c1cccnc1Cl	n	n	n	n	n	n	x	x
COC(=O)c1sc(NC(=O)CSc2nnnn2-c2cccc(OC)c2)nc1C	n	n	n	n	20	n	n	n
O=C(O)/C=C/c1cnn(-c2ccccc2)c1	x	x	x	n	53	n	59	38
CCCN1CCN(C(=O)C2CCN(S(=O)(=O)c3c(C)noc3/C=C/c3ccc(C)cc3)CC2)CC1	n	n	n	n	n	n	x	x
CC(=O)c1sc(-c2ccc(Cl)cc2)cc1N	n	n	n	n	18	n	n	n
O=C(Cn1nnc(-c2cccs2)n1)NCc1ccccc1	n	n	n	n	56	n	n	n
COc1ccccc1/C=C1\N=C(C(C)(C)C)OC1=O	n	n	n	n	n	n	x	x
O=C(Nc1nnc([C@@H]2C[C@H](O)[C@@H](CO)O2)s1)c1c(F)cccc1F	x	x	x	n	x	n	x	x
CCOC(=O)CNC(=O)c1sc(NC(=O)c2cccc(F)c2)nc1C	n	n	n	n	32	n	32	n
Cc1nc(C(=O)N2CCC(n3nccc3NC(=O)Nc3ccccc3Cl)CC2)cs1	n	n	n	n	n	n	x	x
Cc1cccc(C)c1NC(=O)Cn1c(=O)n(CCCC(=O)NC2CCN(Cc3ccccc3)CC2)c(=O)c2ccccc21	n	n	n	n	n	n	x	x
C[C@@H]1C(=O)N(c2ccccc2)[C@@H]1c1ccncc1	x	n	x	n	x	n	x	x
C/C(=N\OC(=O)c1ccc(C)cc1)c1c(C)nc2cc(C)ccn12	n	n	n	n	n	n	x	x
Cc1ccc(C(=O)OCC(=O)NCc2ccco2)cc1C	n	n	n	n	x	n	x	x
O=C(c1cc(S(=O)(=O)N2CCOCC2)ccc1F)N1CCc2ccccc21	n	n	n	n	x	n	x	x
Cc1cc(C)c(C)c(OCC(=O)O/N=C(\N)c2ccccn2)c1	n	n	n	n	n	n	x	x
CCCCCCCCNS(=O)(=O)CCNC1CC1	x	x	x	n	x	n	x	x
Cc1nn(C(C)(C)C)c(C)c1/C=N/OC(=O)Nc1ccc(Cl)c(Cl)c1	n	n	59	n	78	n	86	85
C/C(=N\NC(=O)Cc1ccc(Cl)cc1)c1cccnc1	n	n	n	n	n	n	x	x
CCOc1cc(/C=C2/SC(=S)N(CC(=O)O)C2=O)ccc1OC(=O)c1cccs1	n	n	n	n	n	n	x	x
Cc1nc(NC(=O)c2ccc(F)cc2)sc1C(=O)Nc1ccc2c(c1)CCC2	n	n	n	n	39	n	46	n
CCOC(=O)CN1C(=O)S/C(=C/c2ccc3c(c2)n(C)c(=O)n3C)C1=O	n	n	n	n	n	n	x	x
O=C(NCc1ccc(F)cc1F)[C@@H]1CCCN1C(=O)[C@@H]1CCCN1C(=O)c1ccc(Cl)cc1	x	x	x	n	x	n	x	x
SMILES	SENP8 block-1	SENP7 inh	SENP6 block	SENP8 block-2	HSP90 refold inh	SENP1 FRET inh	HSP90 confirm	luciferase ctr
O=C(Nc1nnc(-c2ccc(F)cc2)s1)c1ccco1	n	n	n	n	50	n	n	n
COC(=O)c1ccc(COc2ccccc2/C=N/Nc2cccc(C(=O)O)c2)cc1	x	x	x	n	n	n	x	x
CCOC(=O)CSC1=NC(=O)/C(=C/c2ccc(Br)cc2)S1	n	n	n	n	n	n	x	x
O=C(CSc1n[nH]c(=O)n1C1CC1)Nc1ccc(Cl)c(Cl)c1	n	n	n	n	n	n	x	x
O=S(=O)(Nc1cc(Sc2ncn[nH]2)c(O)c2ccccc12)c1ccccc1	n	72	79	n	93	n	n	9.4
Cc1ccc(S(=O)(=O)Nc2ccc(-c3cn4ccc(C)cc4n3)cc2)cc1	n	n	n	n	n	n	x	x
Cc1cccc(CC(=O)N2CCC(N3CCC(C(=O)N4CCOCC4)CC3)CC2)c1	n	n	n	n	51	n	n	n
NS(=O)(=O)c1ccc(NC(=O)c2ccc3c(c2)OCO3)cc1	n	n	n	n	n	n	x	x
CCC(C)(C)N(C(=O)CCC(=O)Nc1cc(C)on1)C(C(=O)NC(C)(C)C)c1ccc(OC)cc1 (centres undefined)	n	n	n	n	n	n	x	x
Cc1nc(C)n(CCNC(=O)c2ccco2)n1	n	n	n	n	35.5	n	n	n
Cc1cc(=O)[nH]c2sc(C(=O)N3c4ccccc4CC3C)c(N)c12 (centres undefined)	n	n	n	n	x	n	x	x
COc1cccc(NC(=O)CN2C(=O)c3cccnc3Oc3ccc(Cl)cc32)c1	n	n	n	n	n	n	x	x
Cc1cc(=O)c(C(=O)c2ccccc2)c(C)o1	n	n	n	n	x	n	x	x
Cn1c(=N)n(CC(=O)c2ccccc2)c2ccccc21	n	n	n	n	29	n	n	n
O=C(O)Cc1cn(Cc2ccc(F)cc2)c2ccccc12	n	n	n	n	n	n	x	x
CCOCC(=O)Nc1cc(C(=O)NCCc2ccccc2)ccc1Cl	n	n	n	n	17.1	n	32.0	n
CCc1nnc(N/N=C/c2ccccc2F)n1N	n	n	n	n	80	n	n	n
COc1ccccc1N(CC(=O)N(C)Cc1ccccc1)S(=O)(=O)c1cccs1	n	n	n	n	x	n	x	x
Cc1oc(-c2ccc(-c3ccccc3)cc2)nc1CN1CCN(CC(=O)N(C)C)CC1	n	n	n	n	67.3	n	79.0	18.2
COc1ccc(NC(=O)c2ccc(COCC(F)(F)C(F)F)cc2)cc1	n	n	n	n	18.9	n	n	n
COc1ccc(NC(=O)/C(C#N)=C\c2ccc(-c3cccc(C(=O)O)c3C)o2)cc1	n	n	n	n	32	n	28	n
COc1ccc(/C(C)=N/Nc2ccc(C(=O)O)cc2)c(OC)c1	n	n	n	n	22	n	n	19
CCc1ccc2nc(N(CCN(C)C)C(=O)c3ccc4ncsc4c3)sc2c1	n	n	n	n	28	n	23	19
COc1cc(/C=N/Nc2ccc(Cl)c(C(=O)O)c2)ccc1OC(=O)c1ccco1	n	n	n	n	32	n	71	n
